Results pooled from the literature.
Cell line: HT-29
Read-out: cell growth or viability

Compound | method | concentration | time | inhibition [%]
COc1ccc(C(=O)/C=C/c2cccnc2)cc1S(N)(=O)=O | SRB | 10 µM | – | 76
COc1ccc2c(c1)/C(=N/NC(=O)c1cc3ccccc3[nH]1)C(=O)N2C | – | 30 µM | – | 90.8
CCN(CC)CCNC(=O)c1c(C)[nH]c(/C=C2\C(=O)Nc3ccc(F)cc32)c1C | – | 30 µM | – | 59.5
COc1ccc2c(c1)C(=NNc1nc(-c3ccc(OC)c(OC)c3)nc3ccccc13)C(=O)N2 | – | 30 µM | – | 6.2
COc1ccc2c(c1)/C(=N/NC(=O)c1cc3ccccc3[nH]1)C(=O)N2 | – | 30 µM | – | 36.5
COc1cc2ncnc(NN=C3C(=O)Nc4ccc(C)cc43)c2cc1OC | – | 30 µM | – | 49.3
COc1ccc(C(=O)/C=C/c2cccc(Cl)c2Cl)cc1S(N)(=O)=O | SRB | 10 µM | – | 106
O=C1Nc2ccccc2C1=NNc1nnc2n1N=C(c1ccccc1)CS2 | SRB | 10 µM | – | 28
COc1cccc2c1C(=O)c1c(O)c3c(c(O)c1C2=O)C[C@@](O)(C(=O)CO)C[C@@H]3O[C@H]1C[C@H](N)[C@H](O)[C@H](C)O1 | SRB | 10 µg/mL | 48 h | 97.1
COc1ccccc1/C=C/C(=O)c1ccc(OC)c(S(N)(=O)=O)c1 | SRB | 10 µM | – | 81
COc1cc2ncnc(NN=C3C(=O)Nc4ccccc43)c2cc1OC | – | 30 µM | – | 38.7
O=C(N/N=C1\C(=O)N(c2ccccc2)c2ccccc21)c1cc2ccccc2[nH]1 | – | 30 µM | – | 97
Cn1c(=O)c(NN=C2C(=O)Nc3ccc(Cl)cc32)nc2ccccc21 | – | 30 µM | – | 16.1
O=C1Nc2ccc(Cl)cc2/C1=N/NC(=O)c1cc2ccccc2[nH]1 | – | 30 µM | – | 29.4
COc1ccc(C(=O)/C=C/c2cccc(Cl)c2)cc1S(N)(=O)=O | SRB | 10 µM | – | 99
Cn1c(=O)c(NN=C2C(=O)Nc3ccc(Br)cc32)nc2ccccc21 | – | 30 µM | – | 49.4
O=C1Nc2ccccc2/C1=N/NC(=O)c1cc2ccccc2[nH]1 | – | 30 µM | – | 75.4
COc1ccc(C(=O)/C=C/c2cccc3ccccc23)cc1S(N)(=O)=O | SRB | 10 µM | – | 140
O=C1Nc2ccccc2C1=NNc1nnc(Cc2ccccc2)c2ccccc12 | – | 30 µM | – | 87.6
O=C1Nc2ccc(F)cc2/C1=N/NC(=O)c1cc2ccccc2[nH]1 | – | 30 µM | – | 13.9
COc1ccc(C(=O)/C=C/c2ccccc2Br)cc1S(N)(=O)=O | SRB | 10 µM | – | 117
